From ChEMBL document CHEMBL1156919, “Synthesis and induction of apoptosis signaling pathway of ent-kaurane derivatives” (Bioorg Med Chem, 2010)
Activity calls are given as the source filed them. The rule behind the calls is not given here.

Assays:
RAW264.7 [1] = test: Cytotoxicity against mouse RAW264.7 cells assessed as reduction in cell viability after 24 hrs by MTT assay; assay type: functional, cell-based; conditions: RAW264.7, 24 h
Procedure, shortened: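 RAW 264.7 mouse macrophage line kept in RPMI 1640 with 10% FBS, L-glutamine and antibiotics. Treated with 1–100 μM for 24 h, then MTT at 37 °C for 4 h. Formazan taken up in DMSO and read at 540 nm. Triplicate, at least three independent experiments. IC50 is the concentration giving 50% loss of viability relative to untreated cells.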

HeLa = test: Cytotoxicity against human HeLa cells assessed as reduction in cell viability after 24 hrs by MTT assay; assay type: functional, cell-based
Procedure, shortened: (§1)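 Cancer cells kept in DMEM with 10% FBS, L-glutamine and antibiotics. Exposed to 1–100 μM for 24 h, then MTT at 37 °C for 4 h. Formazan dissolved in DMSO and read at 540 nm. Triplicate wells, at least three independent experiments. Viability reduction expressed against untreated cultures. IC50 is the concentration giving 50% loss of viability.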

HepG2 = test: Cytotoxicity against human HepG2 cells assessed as reduction in cell viability after 24 hrs by MTT assay; assay type: functional, cell-based; conditions: HepG2, 24 h; procedure, shortened: as §1
HT-29 = test: Cytotoxicity against human HT-29 cells assessed as reduction in cell viability after 24 hrs by MTT assay; assay type: functional, cell-based; conditions: HT-29, 24 h; procedure, shortened: as §1
[2] = Toxicity in thioglycolate-induced mouse peritoneal macrophages assessed as reduction in cell viability after 24 hrs by MTT assay; assay type: cell-based; conditions: peritoneal macrophage cell
Procedure, shortened: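 Primary peritoneal macrophages from thioglycolate-injected mice exposed to a range of concentrations for 24 h. Viability read by MTT at 37 °C for 4 h, formazan dissolved in DMSO, absorbance at 540 nm. Three independent experiments in duplicate, means ± SD.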

[3] = Toxicity in thioglycolate-induced mouse peritoneal macrophages assessed as induction of apoptosis after 24 hrs by flow cytometry; assay type: cell-based; conditions: peritoneal macrophage cell
Procedure, shortened: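 Peritoneal macrophages collected from thioglycolate-injected mice and treated across a concentration range for 24 h. Stained with PI and analysed by flow cytometry for apoptotic percentage. Means ± SD of three independent experiments done in duplicate.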

RAW264.7 [4] = test: Induction of apoptosis in mouse RAW264.7 cells at 1 to 25 uM after 24 hrs by flow cytometry; assay type: functional, cell-based
Procedure, shortened: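 RAW 264.7 cells exposed to 1–25 μM for 24 h. Stained with 0.005% (w/v) propidium iodide and analysed at once by flow cytometry. Apoptotic and necrotic fractions taken from a forward scatter versus PI fluorescence dot plot. Means ± SD of three independent experiments in triplicate.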

RAW264.7 [5] = test: Induction of apoptosis in mouse RAW264.7 cells assessed as caspase 9 activation at 5 uM after 24 hrs by fluorimetry; assay type: functional, cell-based
Procedure, shortened: (§2)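 RAW cells treated with 5 μM for 24 h, with or without 40 μM z-VAD. Caspase activity read fluorimetrically in cytosolic extracts. Substrates: Ac-DEVD-AMC for caspase-3, Ac-IETD-AFC for caspase-8, Ac-LEHD-AFC for caspase-9. Means ± SD of three independent experiments run in triplicate.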

RAW264.7 [6] = test: Induction of apoptosis in mouse RAW264.7 cells assessed as caspase 3 activation at 5 uM after 24 hrs by fluorimetry; assay type: functional, cell-based; procedure, shortened: as §2
RAW264.7 [7] = test: Induction of apoptosis in mouse RAW264.7 cells assessed as caspase 8 activation at 5 uM in presence of 40 uM caspase inhibitor z-VAD after 24 hrs by fluorimetric assay; assay type: functional, cell-based; procedure, shortened: as §2
RAW264.7 [8] = test: Induction of apoptosis in mouse RAW264.7 cells assessed as caspase 9 activation at 5 uM in presence of 40 uM caspase inhibitor z-VAD after 24 hrs by fluorimetric assay; assay type: functional, cell-based; procedure, shortened: as §2
RAW264.7 [9] = test: Induction of apoptosis in mouse RAW264.7 cells assessed as caspase 3 activation at 5 uM in presence of 40 uM caspase inhibitor z-VAD after 24 hrs by fluorimetric assay; assay type: functional, cell-based; procedure, shortened: as §2
RAW264.7 [10] = test: Induction of apoptosis in mouse RAW264.7 cells at 5 uM in presence of 40 uM caspase inhibitor z-VAD after 24 hrs by flow cytometry; assay type: functional, cell-based
Procedure, shortened: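 RAW 264.7 cells given 5 μM for 24 h, with or without 40 μM z-VAD. Stained with 0.005% (w/v) PI and analysed by flow cytometry. Apoptotic percentage taken from a forward scatter versus PI fluorescence dot plot. Three independent experiments in triplicate, means ± SD.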

RAW264.7 [11] = test: Increase in p53 protein expression in mouse RAW264.7 cells at 5 uM by Western blot; assay type: functional, cell-based
Procedure, shortened: (§3)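 RAW 264.7 cells incubated with 5 μM and sampled at several time points. Cytosolic extracts run on SDS–PAGE (10–15% gels) and blotted to PVDF. Probed for p53, Bax, Bcl-2, Bcl-xl, XIAP, IAP-1 and IAP-2, then HRP secondary and chemiluminescence. β-actin served as loading control. Protein measured by Bio-Rad assay.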

RAW264.7 [12] = test: Increase in Bax protein expression in mouse RAW264.7 cells at 5 uM by Western blot; assay type: functional, cell-based; procedure, shortened: as §3
RAW264.7 [13] = test: Decrease in Bcl-2 protein expression in mouse RAW264.7 cells at 5 uM by Western blot; assay type: functional, cell-based; procedure, shortened: as §3
RAW264.7 [14] = test: Decrease in Bcl-xl protein expression in mouse RAW264.7 cells at 5 uM by Western blot; assay type: functional, cell-based; procedure, shortened: as §3
RAW264.7 [15] = test: Decrease in IAP protein expression in mouse RAW264.7 cells at 5 uM by Western blot; assay type: functional, cell-based; procedure, shortened: as §3
RAW264.7 [16] = test: Induction of apoptosis in mouse RAW264.7 cells assessed as caspase 8 activation at 5 uM after 24 hrs by fluorimetry; assay type: functional, cell-based; procedure, shortened: as §2

C=C1C(=O)[C@@]23CC[C@H]4[C@@](C)(CCC[C@@]4(C)C(=O)O)[C@@H]2CC[C@@H]1C3
IC50 (RAW264.7 [1]): 35 µM

COC(=O)[C@]1(C)CCC[C@@]2(C)[C@@H]3CC[C@@H]4C[C@@]3(CC[C@@H]21)C[C@@]4(C)Cl
IC50 (RAW264.7 [1]): > 100 µM

COC(=O)[C@]1(C)CCC[C@@]2(C)[C@@H]3CC[C@@H]4C[C@]3(C=C4C=O)CC[C@@H]21
IC50 (RAW264.7 [1]): 25 µM

C=C1C[C@@]23CC[C@@H]4[C@](C)(C(=O)O)CCC[C@@]4(C)C2=CC[C@@H]1C3 [GRANDIFLORENIC ACID]
IC50 (RAW264.7 [1]): 15 µM

COC(=O)[C@]1(C)CCC[C@@]2(C)C3=CC[C@@H]4C[C@@]3(CC[C@H]12)C[C@]4(O)CO
IC50 (RAW264.7 [1]): 25 µM

COC(=O)[C@]1(C)CCC[C@@]2(C)C3=CC[C@@H]4C[C@]3(C=C4C=O)CC[C@H]12
IC50 (RAW264.7 [1]): 5 µM
IC50 (HeLa): 10 µM
IC50 (HepG2): 25 µM
IC50 (HT-29): 40 µM
Activity [2]: Toxic
Activity [3]: Toxic
Activity (RAW264.7 [4]): Active
Activity (RAW264.7 [5]): Active
Activity (RAW264.7 [6]): Active
Activity (RAW264.7 [7]): inactive
Activity (RAW264.7 [8]): inactive
Activity (RAW264.7 [9]): inactive
Activity (RAW264.7 [10]): inactive
Activity (RAW264.7 [11]): Active
Activity (RAW264.7 [12]): Active
Activity (RAW264.7 [13]): Active
Activity (RAW264.7 [14]): Active
Activity (RAW264.7 [15]): Active

C=C1[C@@H]2CC[C@H]3[C@]4(C)CCC[C@@](C)(C(=O)OC)[C@H]4CC[C@]3(C2)[C@H]1OC(C)=O
IC50 (RAW264.7 [1]): 25 µM

COC(=O)[C@]1(C)CCC[C@@]2(C)[C@@H]3CC[C@@H]4C[C@@]3(CC[C@@H]21)C[C@@]4(C)OC
IC50 (RAW264.7 [1]): > 100 µM

COC(=O)[C@]1(C)CCC[C@@]2(C)[C@@H]3CC[C@@H]4C[C@@]3(CC[C@@H]21)C[C@H]4/C=N/O
IC50 (RAW264.7 [1]): 35 µM

C=C1C(=O)[C@@]23CC[C@@H]4[C@](C)(C(=O)OC)CCC[C@@]4(C)C2=CC[C@@H]1C3
IC50 (RAW264.7 [1]): 5 µM
IC50 (HeLa): 25 µM
IC50 (HepG2): > 100 µM
IC50 (HT-29): 25 µM
Activity [2]: Non-toxic
Activity [3]: Non-toxic
Activity (RAW264.7 [4]): Active
Activity (RAW264.7 [16]): Active
Activity (RAW264.7 [5]): Active
Activity (RAW264.7 [6]): Active
Activity (RAW264.7 [7]): inactive
Activity (RAW264.7 [8]): inactive
Activity (RAW264.7 [9]): inactive
Activity (RAW264.7 [10]): inactive
Activity (RAW264.7 [11]): Active
Activity (RAW264.7 [12]): Active
Activity (RAW264.7 [13]): Active
Activity (RAW264.7 [14]): Active
Activity (RAW264.7 [15]): Active

C=C1[C@@H]2CC[C@H]3[C@]4(C)CCC[C@@](C)(C(=O)OC)[C@H]4CC[C@]3(C2)[C@H]1O
IC50 (RAW264.7 [1]): > 100 µM

C=C1C[C@@]23CC[C@@H]4[C@](C)(C(=O)OCc5ccccc5)CCC[C@@]4(C)C2=CC[C@@H]1C3 [GRANDIFLORENIC ACID BENZYL ESTER]
IC50 (RAW264.7 [1]): 65 µM

C=C1[C@H]2CC3=C([C@H](C2)[C@@H]1O)[C@]1(C)CCC[C@@](C)(C(=O)OC)[C@H]1CC3
IC50 (RAW264.7 [1]): 5 µM
IC50 (HeLa): > 100 µM
IC50 (HepG2): > 100 µM
IC50 (HT-29): > 100 µM
Activity [2]: Non-toxic
Activity [3]: Non-toxic
Activity (RAW264.7 [4]): Active
Activity (RAW264.7 [16]): Active
Activity (RAW264.7 [5]): Active
Activity (RAW264.7 [6]): Active
Activity (RAW264.7 [7]): inactive
Activity (RAW264.7 [8]): inactive
Activity (RAW264.7 [9]): inactive
Activity (RAW264.7 [10]): inactive
Activity (RAW264.7 [11]): Active
Activity (RAW264.7 [12]): Active
Activity (RAW264.7 [13]): Active
Activity (RAW264.7 [14]): Active
Activity (RAW264.7 [15]): Active

C=C1C[C@@]23CC[C@H]4[C@@](C)(CCC[C@@]4(C)C(=O)O)[C@@H]2CC[C@@H]1C3 [KAURENOIC ACID]
IC50 (RAW264.7 [1]): > 100 µM

COC(=O)[C@]1(C)CCC[C@@]2(C)[C@@H]3CC[C@@H]4C[C@@]3(CC[C@@H]21)C(=O)[C@H]4CCc1ccccc1
IC50 (RAW264.7 [1]): > 100 µM

COC(=O)[C@]1(C)CCCC2(C)[C@@H]3CC[C@@H]4C[C@@]3(CC[C@@H]21)C[C@@]41CO1 (some centres undefined)
IC50 (RAW264.7 [1]): > 100 µM
